According to ChEMBL document CHEMBL3872225, “Synthesis, binding assays, cytotoxic activity and docking studies of benzimidazole and benzothiophene derivatives with selective affinity for the CB2 cannabinoid receptor” (Eur J Med Chem, 2016):

system: not listed separately; assay: Cytotoxicity against human HeLa cells assessed as reduction in cell viability measured after 72 hrs by MTT assay; format: functional, cell-based; details: not given
Procedure, shortened: (§1)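 Cells kept in RPMI 1640 with 5% FBS, penicillin/streptomycin, 37 °C, 5% CO2. Seeded at 10,000 cells/well, then exposed to compounds at 0.001–10 μM in 5% FBS-RPMI for 72 h at 37 °C. MTT added for 4 h, formazan dissolved overnight in 10% SDS/0.1 mM HCl, absorbance read at 570 nm. […] Etoposide as positive control.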

SMILES	IC50 [µM]
O=C(c1cccc2ccccc12)n1c(C2CCC2)nc2ccccc21	> 10
COc1ccc(C(=O)n2c(C3CCC3)nc3ccccc32)cc1	> 10
O=C(c1cccc2ccccc12)c1csc2ccccc12	> 10
CC(C)Cc1sc2ccccc2c1C(=O)c1cccc2ccccc12	> 10
CCc1sc2ccccc2c1C(=O)c1cccc2ccccc12	> 10
COc1cc([C@@H]2c3cc4c(cc3[C@@H](O[C@@H]3O[C@@H]5CO[C@@H](C)O[C@H]5[C@H](O)[C@H]3O)[C@H]3COC(=O)[C@H]23)OCO4)cc(OC)c1O [ETOPOSIDE]	8.2
COc1ccc(C(=O)n2c(CC(C)C)nc3ccccc32)cc1	> 10
CCCc1nc2ccccc2n1C(=O)c1cccc2ccccc12	> 10
Cc1c(C(=O)c2cccc3ccccc23)c2cccc3c2n1[C@H](CN1CCOCC1)CO3 [WIN-552122]	0.98
Cc1nc2ccccc2n1C(=O)c1cccc2ccccc12	> 10
COc1ccc(C(=O)n2c(C)nc3ccccc32)cc1	> 10

molecular target: T1, Cannabinoid receptor 2 (Homo sapiens, UniProt P34972); assay: Displacement of [3H]CP-55940 from human recombinant CB2 receptor expressed in HEK293 cell membranes incubated for 1.5 hrs; details: not given
T1 sequence (P34972 whole entry): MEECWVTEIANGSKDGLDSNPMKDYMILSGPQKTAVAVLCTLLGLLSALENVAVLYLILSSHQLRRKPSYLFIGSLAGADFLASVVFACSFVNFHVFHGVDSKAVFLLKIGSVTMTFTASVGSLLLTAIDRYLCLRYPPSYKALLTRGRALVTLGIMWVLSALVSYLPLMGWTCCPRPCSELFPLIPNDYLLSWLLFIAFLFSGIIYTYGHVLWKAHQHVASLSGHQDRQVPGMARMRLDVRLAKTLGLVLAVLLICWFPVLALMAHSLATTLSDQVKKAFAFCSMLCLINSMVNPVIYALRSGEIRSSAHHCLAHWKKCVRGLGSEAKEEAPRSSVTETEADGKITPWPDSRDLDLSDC
Procedure, shortened: (§2)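 Membranes from HEK-293 cells overexpressing human CB1 or CB2 incubated with increasing compound concentrations and 0.5 nM [3H]CP-55,940 at 30 °C for 1.5 h. […] Selectivity index is Ki CB1/Ki CB2.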

SMILES	IC50 [µM]	Ki [nM]
O=C(c1cccc2ccccc12)n1c(C2CCC2)nc2ccccc21	5.5	1400
COc1ccc(C(=O)n2c(C3CCC3)nc3ccccc32)cc1	3.6	900
O=C(c1cccc2ccccc12)c1csc2ccccc12	1.1	200
CC(C)Cc1sc2ccccc2c1C(=O)c1cccc2ccccc12	2	500
CCc1sc2ccccc2c1C(=O)c1cccc2ccccc12	2.9	700
COc1ccc(C(=O)n2c(CC(C)C)nc3ccccc32)cc1	> 10	> 10000
CCCc1nc2ccccc2n1C(=O)c1cccc2ccccc12	> 10	> 10000
Cc1nc2ccccc2n1C(=O)c1cccc2ccccc12	> 10	> 10000
COc1ccc(C(=O)n2c(C)nc3ccccc32)cc1	> 10	> 10000

molecular target: Cannabinoid receptor 1 (CB1) (Homo sapiens, UniProt P21554); assay: Displacement of [3H]CP-55940 from human recombinant CB1 receptor expressed in HEK293 cell membranes at 1 uM incubated for 1.5 hrs relative to control; details: probe [3H]CP-55940
Sequence (P21554 whole entry): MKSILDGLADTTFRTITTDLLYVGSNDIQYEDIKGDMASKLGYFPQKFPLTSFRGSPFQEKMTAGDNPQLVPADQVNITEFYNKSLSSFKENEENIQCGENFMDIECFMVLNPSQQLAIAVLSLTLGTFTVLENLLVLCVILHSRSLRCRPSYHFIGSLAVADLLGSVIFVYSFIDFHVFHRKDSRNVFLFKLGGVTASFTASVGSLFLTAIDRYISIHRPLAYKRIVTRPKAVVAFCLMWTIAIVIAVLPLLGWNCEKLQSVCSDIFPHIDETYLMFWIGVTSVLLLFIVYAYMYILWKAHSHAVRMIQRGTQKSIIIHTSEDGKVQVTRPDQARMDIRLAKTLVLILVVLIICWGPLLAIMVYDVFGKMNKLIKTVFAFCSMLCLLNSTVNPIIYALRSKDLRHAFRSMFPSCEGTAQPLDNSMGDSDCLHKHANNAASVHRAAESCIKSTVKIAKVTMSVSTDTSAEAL
Procedure, shortened: (§3)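 Single-point screen on HEK-293 membranes overexpressing human CB1 or CB2. […] Compounds displacing more than 50% at 1 μM went on to full curves.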

SMILES	inhibition at 1.5 h, 1 µM [%]
O=C(c1cccc2ccccc12)n1c(C2CCC2)nc2ccccc21	> 50
COc1ccc(C(=O)n2c(C3CCC3)nc3ccccc32)cc1	> 50
O=C(c1cccc2ccccc12)c1csc2ccccc12	> 50
CC(C)Cc1sc2ccccc2c1C(=O)c1cccc2ccccc12	> 50
CCc1sc2ccccc2c1C(=O)c1cccc2ccccc12	> 50
COc1ccc(C(=O)n2c(CC(C)C)nc3ccccc32)cc1	> 50
CCCc1nc2ccccc2n1C(=O)c1cccc2ccccc12	> 50
Cc1nc2ccccc2n1C(=O)c1cccc2ccccc12	> 50
COc1ccc(C(=O)n2c(C)nc3ccccc32)cc1	> 50

molecular target: Cannabinoid receptor 1 (Homo sapiens, UniProt P21554); assay: Displacement of [3H]CP-55940 from human recombinant CB1 receptor expressed in HEK293 cell membranes incubated for 1.5 hrs; details: not given; procedure, shortened: as §2
Sequence (P21554 whole entry): as above

SMILES	IC50 [µM]	Ki [µM]
O=C(c1cccc2ccccc12)n1c(C2CCC2)nc2ccccc21	9.7	5.8
COc1ccc(C(=O)n2c(C3CCC3)nc3ccccc32)cc1	> 10	> 10
O=C(c1cccc2ccccc12)c1csc2ccccc12	> 10	> 10
CC(C)Cc1sc2ccccc2c1C(=O)c1cccc2ccccc12	1.2	0.7
CCc1sc2ccccc2c1C(=O)c1cccc2ccccc12	8.4	5.1
COc1ccc(C(=O)n2c(CC(C)C)nc3ccccc32)cc1	> 10	> 10
CCCc1nc2ccccc2n1C(=O)c1cccc2ccccc12	> 10	> 10
Cc1nc2ccccc2n1C(=O)c1cccc2ccccc12	> 10	> 10
COc1ccc(C(=O)n2c(C)nc3ccccc32)cc1	> 10	> 10

system: not listed separately; assay: Cytotoxicity against African green monkey Vero cells assessed as reduction in cell viability measured after 72 hrs by MTT assay; format: toxicity, cell-based; details: Chlorocebus sabaeus (African green monkey); procedure, shortened: as §1

SMILES	IC50 at 72 h [µM]
O=C(c1cccc2ccccc12)n1c(C2CCC2)nc2ccccc21	> 10
COc1ccc(C(=O)n2c(C3CCC3)nc3ccccc32)cc1	> 10
O=C(c1cccc2ccccc12)c1csc2ccccc12	> 10
CC(C)Cc1sc2ccccc2c1C(=O)c1cccc2ccccc12	> 10
CCc1sc2ccccc2c1C(=O)c1cccc2ccccc12	> 10
COc1cc([C@@H]2c3cc4c(cc3[C@@H](O[C@@H]3O[C@@H]5CO[C@@H](C)O[C@H]5[C@H](O)[C@H]3O)[C@H]3COC(=O)[C@H]23)OCO4)cc(OC)c1O [ETOPOSIDE]	1.5
COc1ccc(C(=O)n2c(CC(C)C)nc3ccccc32)cc1	> 10
CCCc1nc2ccccc2n1C(=O)c1cccc2ccccc12	> 10
Cc1c(C(=O)c2cccc3ccccc23)c2cccc3c2n1[C@H](CN1CCOCC1)CO3 [WIN-552122]	0.31
Cc1nc2ccccc2n1C(=O)c1cccc2ccccc12	> 10
COc1ccc(C(=O)n2c(C)nc3ccccc32)cc1	1.23

system: not listed separately; assay: Cytotoxicity against human H1975-1 cells assessed as reduction in cell viability measured after 72 hrs by MTT assay; format: functional, cell-based; details: not given; procedure, shortened: as §1

SMILES	IC50 [µM]
O=C(c1cccc2ccccc12)n1c(C2CCC2)nc2ccccc21	> 10
COc1ccc(C(=O)n2c(C3CCC3)nc3ccccc32)cc1	> 10
O=C(c1cccc2ccccc12)c1csc2ccccc12	> 10
CC(C)Cc1sc2ccccc2c1C(=O)c1cccc2ccccc12	> 10
CCc1sc2ccccc2c1C(=O)c1cccc2ccccc12	> 10
COc1cc([C@@H]2c3cc4c(cc3[C@@H](O[C@@H]3O[C@@H]5CO[C@@H](C)O[C@H]5[C@H](O)[C@H]3O)[C@H]3COC(=O)[C@H]23)OCO4)cc(OC)c1O [ETOPOSIDE]	9.5
COc1ccc(C(=O)n2c(CC(C)C)nc3ccccc32)cc1	> 10
CCCc1nc2ccccc2n1C(=O)c1cccc2ccccc12	> 10
Cc1c(C(=O)c2cccc3ccccc23)c2cccc3c2n1[C@H](CN1CCOCC1)CO3 [WIN-552122]	3.8
Cc1nc2ccccc2n1C(=O)c1cccc2ccccc12	> 10
COc1ccc(C(=O)n2c(C)nc3ccccc32)cc1	> 10

system: not listed separately; assay: Cytotoxicity against human HL60 cells assessed as reduction in cell viability measured after 72 hrs by MTT assay; format: functional, cell-based; details: HL-60, 72 h; procedure, shortened: as §1

SMILES	IC50 [nM]
O=C(c1cccc2ccccc12)n1c(C2CCC2)nc2ccccc21	180
COc1ccc(C(=O)n2c(C3CCC3)nc3ccccc32)cc1	47
O=C(c1cccc2ccccc12)c1csc2ccccc12	58
CC(C)Cc1sc2ccccc2c1C(=O)c1cccc2ccccc12	72
CCc1sc2ccccc2c1C(=O)c1cccc2ccccc12	99
COc1cc([C@@H]2c3cc4c(cc3[C@@H](O[C@@H]3O[C@@H]5CO[C@@H](C)O[C@H]5[C@H](O)[C@H]3O)[C@H]3COC(=O)[C@H]23)OCO4)cc(OC)c1O [ETOPOSIDE]	2100
COc1ccc(C(=O)n2c(CC(C)C)nc3ccccc32)cc1	34
CCCc1nc2ccccc2n1C(=O)c1cccc2ccccc12	100
Cc1c(C(=O)c2cccc3ccccc23)c2cccc3c2n1[C@H](CN1CCOCC1)CO3 [WIN-552122]	7
Cc1nc2ccccc2n1C(=O)c1cccc2ccccc12	93
COc1ccc(C(=O)n2c(C)nc3ccccc32)cc1	57

molecular target: T1, Cannabinoid receptor 2; assay: Displacement of [3H]CP-55940 from human recombinant CB2 receptor expressed in HEK293 cell membranes at 1 uM incubated for 1.5 hrs relative to control; details: not given; procedure, shortened: as §3

SMILES	inhibition [%]
O=C(c1cccc2ccccc12)n1c(C2CCC2)nc2ccccc21	> 50
COc1ccc(C(=O)n2c(C3CCC3)nc3ccccc32)cc1	> 50
O=C(c1cccc2ccccc12)c1csc2ccccc12	> 50
CC(C)Cc1sc2ccccc2c1C(=O)c1cccc2ccccc12	> 50
CCc1sc2ccccc2c1C(=O)c1cccc2ccccc12	> 50
COc1ccc(C(=O)n2c(CC(C)C)nc3ccccc32)cc1	> 50
CCCc1nc2ccccc2n1C(=O)c1cccc2ccccc12	> 50
Cc1nc2ccccc2n1C(=O)c1cccc2ccccc12	> 50
COc1ccc(C(=O)n2c(C)nc3ccccc32)cc1	> 50

species on record: Homo sapiens; assay: Selectivity index, ratio of Ki for displacement of [3H]CP-55940 from human recombinant CB1 receptor to Ki for displacement of [3H]CP-55940 from human recombinant CB2 receptor; details: not given; procedure, shortened: as §2

SMILES	Ratio Ki
O=C(c1cccc2ccccc12)n1c(C2CCC2)nc2ccccc21	4.14
COc1ccc(C(=O)n2c(C3CCC3)nc3ccccc32)cc1	> 11
O=C(c1cccc2ccccc12)c1csc2ccccc12	> 50
CC(C)Cc1sc2ccccc2c1C(=O)c1cccc2ccccc12	1.4
CCc1sc2ccccc2c1C(=O)c1cccc2ccccc12	7.28

system: not listed separately; assay: Cytotoxicity against resistant human HCT116 cells assessed as reduction in cell viability measured after 72 hrs by MTT assay; format: functional, cell-based; details: HCT-116, 72 h; procedure, shortened: as §1

SMILES	IC50 [µM]
O=C(c1cccc2ccccc12)n1c(C2CCC2)nc2ccccc21	> 10
COc1ccc(C(=O)n2c(C3CCC3)nc3ccccc32)cc1	> 10
O=C(c1cccc2ccccc12)c1csc2ccccc12	> 10
CC(C)Cc1sc2ccccc2c1C(=O)c1cccc2ccccc12	> 10
CCc1sc2ccccc2c1C(=O)c1cccc2ccccc12	> 10
COc1cc([C@@H]2c3cc4c(cc3[C@@H](O[C@@H]3O[C@@H]5CO[C@@H](C)O[C@H]5[C@H](O)[C@H]3O)[C@H]3COC(=O)[C@H]23)OCO4)cc(OC)c1O [ETOPOSIDE]	2.8
COc1ccc(C(=O)n2c(CC(C)C)nc3ccccc32)cc1	3.56
CCCc1nc2ccccc2n1C(=O)c1cccc2ccccc12	2.4
Cc1c(C(=O)c2cccc3ccccc23)c2cccc3c2n1[C@H](CN1CCOCC1)CO3 [WIN-552122]	0.92
Cc1nc2ccccc2n1C(=O)c1cccc2ccccc12	> 10
COc1ccc(C(=O)n2c(C)nc3ccccc32)cc1	0.01
